Reference: ChEMBL document CHEMBL4266027, “Cyanobufalins: Cardioactive Toxins from Cyanobacterial Blooms” (J Nat Prod, 2018)
pEC50: −log10 of the molar value.

Tests used:
[1] = system: SK-OV-3; assay: Cytotoxicity against human SKOV3 cells assessed as decrease in cell viability after 72 hrs by MTS assay; type: functional, cell-based; conditions: SK-OV-3, 72 h
Procedure, shortened: (§1)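 Cell proliferation assay using the MTS reagent. Compounds were tested as a dilution series, and EC50 values were derived from the concentration–response data.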

[2] = system: HCT-116; assay: Cytotoxicity against human HCT116 cells assessed as decrease in cell viability after 72 hrs by MTS assay; type: functional, cell-based; conditions: HCT-116, 72 h; procedure, shortened: as §1
[3] = system: HepG2; assay: Cytotoxicity against human HepG2 cells assessed as decrease in cell viability after 72 hrs by MTS assay; type: functional, cell-based; conditions: HepG2, 72 h; procedure, shortened: as §1
[4] = system: MES-SA; assay: Cytotoxicity against human MESSA cells assessed as decrease in cell viability after 72 hrs by MTS assay; type: functional, cell-based; procedure, shortened: as §1
[5] = system: MES-SA/Dx5; assay: Cytotoxicity against human MES-SA/Dx5 cells assessed as decrease in cell viability after 72 hrs by MTS assay; type: functional, cell-based; conditions: MES-SA/Dx5, 72 h; procedure, shortened: as §1
[6] = system: 786-0; assay: Cytotoxicity against human 786-O cells assessed as decrease in cell viability after 72 hrs by MTS assay; type: functional, cell-based; conditions: 786-0, 72 h; procedure, shortened: as §1
[7] = system: MCF7; assay: Cytotoxicity against human MCF7 cells assessed as decrease in cell viability after 72 hrs by MTS assay; type: functional, cell-based; conditions: MCF7, 72 h; procedure, shortened: as §1
[8] = system: BXPC-3; assay: Cytotoxicity against human BxPC3 cells assessed as decrease in cell viability after 72 hrs by MTS assay; type: functional, cell-based; conditions: BXPC-3, 72 h; procedure, shortened: as §1
[9] = system: U-87 MG; assay: Cytotoxicity against human U87MG cells assessed as decrease in cell viability after 72 hrs by MTS assay; type: functional, cell-based, U-87MG ATCC; procedure, shortened: as §1
[10] = system: NCI-H1975; assay: Cytotoxicity against human NCI-H1975 cells assessed as decrease in cell viability after 72 hrs by MTS assay; type: functional, cell-based; conditions: NCI-H1975, 72 h; procedure, shortened: as §1
[11] = system: HUVEC; assay: Cytotoxicity against human HUVEC cells assessed as decrease in cell viability after 72 hrs by MTS assay; type: cell-based; procedure, shortened: as §1
[12] = system: CCRF S-180; assay: Cytotoxicity against mouse S180 cells assessed as decrease in cell viability after 72 hrs by MTS assay; type: functional, cell-based; conditions: CCRF S-180, 72 h; procedure, shortened: as §1
[13] = system: Cardiac muscle cell; assay: Toxicity in human inducible pluripotent stem cell derived cardiomyocytes assessed as change in beating amplitude at 0.32 nM after 8 mins; type: cell-based; conditions: 0.00032 µM
Procedure, shortened: (§2)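 Human iPSC-derived cardiomyocytes (Cor.4U) were grown to stable beating cultures and monitored by impedance in real time with 20 s recordings. Compounds were given as a dilution series from 0.32 nM to 5 μM, dosed twice 24 h apart, with monitoring over 48 h. Beating amplitude was taken from each negative peak to the following positive peak and reported as % change.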

[14] = system: Cardiac muscle cell; assay: Toxicity in human inducible pluripotent stem cell derived cardiomyocytes assessed as change in beating amplitude at 0.32 nM after 33 mins; type: cell-based; conditions: 0.55 h, 0.00032 µM; procedure, shortened: as §2
[15] = system: Cardiac muscle cell; assay: Toxicity in human inducible pluripotent stem cell derived cardiomyocytes assessed as change in beating amplitude at 0.32 nM after 66 mins; type: cell-based; conditions: 1.1 h, 0.00032 µM; procedure, shortened: as §2
[16] = system: Cardiac muscle cell; assay: Toxicity in human inducible pluripotent stem cell derived cardiomyocytes assessed as change in beating amplitude at 0.32 nM after 4 hrs; type: cell-based; conditions: 0.00032 µM; procedure, shortened: as §2
[17] = system: Cardiac muscle cell; assay: Toxicity in human inducible pluripotent stem cell derived cardiomyocytes assessed as change in beating amplitude at 0.32 nM after 12 hrs; type: cell-based; conditions: 0.00032 µM; procedure, shortened: as §2
[18] = system: Cardiac muscle cell; assay: Toxicity in human inducible pluripotent stem cell derived cardiomyocytes assessed as change in beating amplitude at 0.32 nM after 24 hrs; type: cell-based; conditions: 0.00032 µM; procedure, shortened: as §2
[19] = system: Cardiac muscle cell; assay: Toxicity in human inducible pluripotent stem cell derived cardiomyocytes assessed as change in beating amplitude at 0.32 nM after 36 hrs; type: cell-based; conditions: 0.00032 µM; procedure, shortened: as §2
[20] = system: Cardiac muscle cell; assay: Toxicity in human inducible pluripotent stem cell derived cardiomyocytes assessed as change in beating amplitude at 0.32 nM after 48 hrs; type: cell-based; conditions: 0.00032 µM; procedure, shortened: as §2
[21] = system: Cardiac muscle cell; assay: Toxicity in human inducible pluripotent stem cell derived cardiomyocytes assessed as change in beating amplitude at 1.6 nM after 33 mins; type: cell-based; conditions: 0.55 h, 0.0016 µM; procedure, shortened: as §2
[22] = system: Cardiac muscle cell; assay: Toxicity in human inducible pluripotent stem cell derived cardiomyocytes assessed as change in beating amplitude at 1.6 nM after 66 mins; type: cell-based; conditions: 1.1 h, 0.0016 µM; procedure, shortened: as §2
[23] = system: Cardiac muscle cell; assay: Toxicity in human inducible pluripotent stem cell derived cardiomyocytes assessed as change in beating amplitude at 1.6 nM after 4 hrs; type: cell-based; conditions: 0.0016 µM; procedure, shortened: as §2
[24] = system: Cardiac muscle cell; assay: Toxicity in human inducible pluripotent stem cell derived cardiomyocytes assessed as change in beating amplitude at 1.6 nM after 12 hrs; type: cell-based; conditions: 0.0016 µM; procedure, shortened: as §2
[25] = system: Cardiac muscle cell; assay: Toxicity in human inducible pluripotent stem cell derived cardiomyocytes assessed as change in beating amplitude at 1.6 nM after 24 hrs; type: cell-based; conditions: 0.0016 µM; procedure, shortened: as §2
[26] = system: Cardiac muscle cell; assay: Toxicity in human inducible pluripotent stem cell derived cardiomyocytes assessed as change in beating amplitude at 1.6 nM after 36 hrs; type: cell-based; conditions: 0.0016 µM; procedure, shortened: as §2
[27] = system: Cardiac muscle cell; assay: Toxicity in human inducible pluripotent stem cell derived cardiomyocytes assessed as change in beating amplitude at 1.6 nM after 48 hrs; type: cell-based; conditions: 0.0016 µM; procedure, shortened: as §2
[28] = system: Cardiac muscle cell; assay: Toxicity in human inducible pluripotent stem cell derived cardiomyocytes assessed as change in beating amplitude at 8 nM after 33 mins; type: cell-based; conditions: 0.55 h, 0.008 µM; procedure, shortened: as §2
[29] = system: Cardiac muscle cell; assay: Toxicity in human inducible pluripotent stem cell derived cardiomyocytes assessed as change in beating amplitude at 8 nM after 66 mins; type: cell-based; conditions: 1.1 h, 0.008 µM
Procedure, shortened: (§3)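 Cor.4U hiPSC-derived cardiomyocytes grown to stable beating cultures, then monitored by impedance in RTCA Cardio plates with 20 s recordings. Compounds tested as a dilution series from 0.32 nM to 5 μM, dosed twice 24 h apart, followed over 48 h. Beating amplitude is taken from each negative peak to the next positive peak and reported as percent change.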

[30] = system: Cardiac muscle cell; assay: Toxicity in human inducible pluripotent stem cell derived cardiomyocytes assessed as change in beating amplitude at 8 nM after 4 hrs; type: cell-based; conditions: 0.008 µM; procedure, shortened: as §3
[31] = system: Cardiac muscle cell; assay: Toxicity in human inducible pluripotent stem cell derived cardiomyocytes assessed as change in beating amplitude at 8 nM after 12 hrs; type: cell-based; conditions: 0.008 µM; procedure, shortened: as §2
[32] = system: Cardiac muscle cell; assay: Toxicity in human inducible pluripotent stem cell derived cardiomyocytes assessed as change in beating amplitude at 8 nM after 24 hrs; type: cell-based; conditions: 0.008 µM; procedure, shortened: as §2
[33] = system: Cardiac muscle cell; assay: Toxicity in human inducible pluripotent stem cell derived cardiomyocytes assessed as change in beating amplitude at 8 nM after 36 hrs; type: cell-based; conditions: 0.008 µM; procedure, shortened: as §3
[34] = system: Cardiac muscle cell; assay: Toxicity in human inducible pluripotent stem cell derived cardiomyocytes assessed as change in beating amplitude at 8 nM after 48 hrs; type: cell-based; conditions: 0.008 µM; procedure, shortened: as §3
[35] = system: Cardiac muscle cell; assay: Toxicity in human inducible pluripotent stem cell derived cardiomyocytes assessed as change in beating amplitude at 40 nM after 33 mins; type: cell-based; conditions: 0.55 h, 0.04 µM; procedure, shortened: as §2
[36] = system: Cardiac muscle cell; assay: Toxicity in human inducible pluripotent stem cell derived cardiomyocytes assessed as change in beating amplitude at 40 nM after 66 mins; type: cell-based; conditions: 1.1 h, 0.04 µM; procedure, shortened: as §2
[37] = system: Cardiac muscle cell; assay: Toxicity in human inducible pluripotent stem cell derived cardiomyocytes assessed as change in beating amplitude at 40 nM after 48 hrs; type: cell-based; conditions: 0.04 µM; procedure, shortened: as §2
[38] = system: Cardiac muscle cell; assay: Toxicity in human inducible pluripotent stem cell derived cardiomyocytes assessed as change in beating amplitude at 1.6 nM after 8 mins; type: cell-based; conditions: 0.0016 µM; procedure, shortened: as §2
[39] = system: Cardiac muscle cell; assay: Toxicity in human inducible pluripotent stem cell derived cardiomyocytes assessed as change in beating amplitude at 8 nM after 8 mins; type: cell-based; conditions: 0.008 µM; procedure, shortened: as §3
[40] = system: Cardiac muscle cell; assay: Toxicity in human inducible pluripotent stem cell derived cardiomyocytes assessed as change in beating amplitude at 40 nM after 8 mins; type: cell-based; conditions: 0.04 µM; procedure, shortened: as §2
[41] = system: Cardiac muscle cell; assay: Toxicity in human inducible pluripotent stem cell derived cardiomyocytes assessed as increase in beating amplitude at >40 nM; type: cell-based; procedure, shortened: as §3

## C[C@]12CC[C@H](O)C[C@H]1CC[C@@H]1[C@@H]2CC[C@]2(C)[C@@H](c3ccc(=O)oc3)CC[C@]12O [BUFALIN]
[1]
  pEC50: 8.00
[2]
  pEC50: 7.96
[3]
  pEC50: 7.46
[4]
  pEC50: 7.55
[5]
  pEC50: 7.74
[6]
  pEC50: 8.12
[7]
  pEC50: 7.38
[8]
  pEC50: 7.96
[9]
  pEC50: 7.85
[10]
  pEC50: 7.89
[11]
  pEC50: 7.92
[12]
  pEC50: < 4.70
[13]
  Activity: -3%
[14]
  Activity: -2%
[15]
  Activity: -4.4%
[16]
  Activity: 12%
[17]
  Activity: 17%
[18]
  Activity: 32%
[19]
  Activity: 62%
[20]
  Activity: 42%
[21]
  Activity: -0.6%
[22]
  Activity: -2.7%
[23]
  Activity: 11%
[24]
  Activity: 8.9%
[25]
  Activity: 4.3%
[26]
  Activity: -2.9%
[27]
  Activity: -10%
[28]
  Activity: 3.1%
[29]
  Activity: 10%
[30]
  Activity: 34%
[31]
  Activity: 35%
[32]
  Activity: -22%
[33]
  Activity: 7.6%
[34]
  Activity: -32%
[35]
  Activity: 21%
[36]
  Activity: -62%
[37]
  Activity: -84.3%
[38]
  Activity: 1.8%
[39]
  Activity: 2.8%
[40]
  Activity: 8.5%
[41]
  Activity: Toxic
